Experimental data from ChEMBL document CHEMBL1127362, “Synthesis and pharmacological evaluation of isoindolo[1,2-b]quinazolinone and isoindolo[2,1-a]benzimidazole derivatives related to the antitumor agent batracylin” (J Med Chem, 1994).

Legend:
CCRF-CEM = assay: Tested for the inhibitory activity against CCRF CEM T- cell leukemia cells; type: functional, cell-based; conditions: Homo sapiens
How it was run: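 MTT microtiter tetrazolium assay; CCRF CEM cells seeded at 30 000 cells/well and allowed to attach. Each dose tested in four replicate plates, each with eight DMSO-only control wells.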

Rattus norvegicus = species on record: Rattus norvegicus; assay: Nuclear count minus the highest cytoplasmic count determined in rat hepatocytes for each cell; type: functional, Hepatocyte
How it was run: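 Hepatocytes isolated from F-344 rats (220–300 g), ~5 × 10⁶ cells seeded on coverslips; after 2 h washed, refed with serum-free Williams medium E and exposed together to 10 μCi/mL tritiated thymidine (50–90 Ci/mmol) plus compound in DMSO. Autoradiography after 18–20 h; 20 cells counted per slide, triplicate per concentration, mean ± SD of two experiments. Positive requires net grains >0 with dose response.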

[1] = system: DNA topoisomerase II (Bos taurus); assay: Relative potency to cause 90% of topoisomerase II-mediated cleavage of liner 8.4-kb YEPG DNA

| SMILES | IC50 (CCRF-CEM) | Relative activity [1] | Net grain counts (Rattus norvegicus) |
| --- | --- | --- | --- |
| Cc1cccc2c1nc1n2C(=O)c2ccccc2-1 | > 200 µM | 0 | -3.5 |
| O=C1c2ccccc2-c2nc3ccc(O)cc3n21 | > 200 µM | 0 |  |
| Nc1ccc2c(c1)CN1C(=O)c3ccccc3C1=N2 [DANIQUIDONE] | 14 µM |  | 93.1 |
| COc1ccc(N)c(N2C(=O)c3ccccc3C2=O)c1 | > 200 µM | 0 | -8.9 |
| O=C1c2ccccc2C2=Nc3ccncc3CN12 | 102 µM | 0.1 | -5.2 |
| O=C1c2ccccc2C2=Nc3ccccc3CN12 | 60 µM | 1 | -4.5 |
| O=C1c2ccccc2C2=Nc3ccc([N+](=O)[O-])cc3CN12 | > 150 µM | 0 | 10.5 |
| COc1cc([C@@H]2c3cc4c(cc3[C@@H](O[C@@H]3O[C@@H]5CO[C@@H](C)O[C@H]5[C@H](O)[C@H]3O)[C@H]3COC(=O)[C@H]23)OCO4)cc(OC)c1O [ETOPOSIDE] | 0.002 µM |  | -7.5 |

Continued, in another order:

| IC50 (CCRF-CEM) | Relative activity [1] | SMILES | Net grain counts (Rattus norvegicus) |
| --- | --- | --- | --- |
| > 200 µM | 0 | Cc1cccc2nc3n(c12)C(=O)c1ccccc1-3 | -3.7 |
| 71 µM | 0 | Cc1cccc(N)c1N1C(=O)c2ccccc2C1=O | -8.7 |
| > 200 µM | 0 | Nc1ccc2nc3n(c2c1)C(=O)c1ccccc1-3 | -4.4 |
| > 200 µM | 0 | O=C1c2ccccc2-c2nc3ccncc3n21 | -10.5 |
| > 200 µM | 0 | Cc1cccc(N2C(=O)c3ccccc3C2=O)c1[N+](=O)[O-] | -4.1 |
| > 200 µM | 0 | COc1ccc2nc3n(c2c1)C(=O)c1ccccc1-3 | -3.6 |
| 68 µM | 0 | O=C1c2ccccc2-c2nc3ccccc3n21 | -7.4 |
